In ChEMBL document CHEMBL5356993, “Novel pyrazolo[3,4-d]pyrimidine derivatives: design, synthesis, anticancer evaluation, VEGFR-2 inhibition, and antiangiogenic activity” (RSC Med Chem, 2023):

Key:
Format in all cases: functional
Settings in all cases: read-out: GI
SK-MEL-28 = experiment: Antiproliferative activity against human SK-MEL-28 cells assessed as cell growth inhibition at 10 uM incubated for 48 hrs by SRB assay relative to control
Summary of the method: (§1)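 Cells plated in 96-well plates at […] cells/well and preincubated 24 h at 37 °C, 5% CO2. Time-zero plates were TCA-fixed. Compound was diluted in medium with 50 µg/mL gentamicin and cells exposed for 48 h. Adherent cells fixed with 10% final TCA; suspension cells with 16% final TCA. Plates stained with 0.4% SRB in 1% acetic acid, dye solubilized in 10 mM Trizma, absorbance read at 515 nm. Percent growth calculated against time-zero and control.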

RPMI-8226 = experiment: Antiproliferative activity against human RPMI-8226 cells assessed as cell growth inhibition at 10 uM incubated for 48 hrs by SRB assay relative to control
SN12C = experiment: Antiproliferative activity against human SN12C cells assessed as cell growth inhibition at 10 uM incubated for 48 hrs by SRB assay relative to control
SF-295 = experiment: Antiproliferative activity against human SF-295 cells assessed as cell growth inhibition at 10 uM incubated for 48 hrs by SRB assay relative to control; summary of the method: as §1
ACHN = experiment: Antiproliferative activity against human ACHN cells assessed as cell growth inhibition at 10 uM incubated for 48 hrs by SRB assay relative to control
DU-145 = experiment: Antiproliferative activity against human DU-145 cells assessed as cell growth inhibition at 10 uM incubated for 48 hrs by SRB assay relative to control
MDA-MB-468 = experiment: Antiproliferative activity against human MDA-MB-468 cells assessed as cell growth inhibition at 10 uM incubated for 48 hrs by SRB assay relative to control
IGROV-1 = experiment: Antiproliferative activity against human IGROV-1 cells assessed as cell growth inhibition at 10 uM incubated for 48 hrs by SRB assay relative to control
SK-OV-3 = experiment: Antiproliferative activity against human SK-OV-3 cells assessed as cell growth inhibition at 10 uM incubated for 48 hrs by SRB assay relative to control; summary of the method: as §1
RXF 393 = experiment: Antiproliferative activity against human RXF 393 cells assessed as cell growth inhibition at 10 uM incubated for 48 hrs by SRB assay relative to control; summary of the method: as §1
M14 = experiment: Antiproliferative activity against human M14 cells assessed as cell growth inhibition at 10 uM incubated for 48 hrs by SRB assay relative to control; summary of the method: as §1
NCI-H522 = experiment: Antiproliferative activity against human NCI-H522 cells assessed as cell growth inhibition at 10 uM incubated for 48 hrs by SRB assay relative to control; summary of the method: as §1
OVCAR-8 = experiment: Antiproliferative activity against human OVCAR-8 cells assessed as cell growth inhibition at 10 uM incubated for 48 hrs by SRB assay relative to control
PC-3 = experiment: Antiproliferative activity against human PC-3 cells assessed as cell growth inhibition at 10 uM incubated for 48 hrs by SRB assay relative to control
CCRF-CEM = experiment: Antiproliferative activity against human CCRF-CEM cells assessed as cell growth inhibition at 10 uM incubated for 48 hrs by SRB assay relative to control; summary of the method: as §1
SK-MEL-5 = experiment: Antiproliferative activity against human SK-MEL-5 cells assessed as cell growth inhibition at 10 uM incubated for 48 hrs by SRB assay relative to control; summary of the method: as §1
NCI-H322M = experiment: Antiproliferative activity against human NCI-H322M cells assessed as cell growth inhibition at 10 uM incubated for 48 hrs by SRB assay relative to control
SK-MEL-2 = experiment: Antiproliferative activity against human SK-MEL-2 cells assessed as cell growth inhibition at 10 uM incubated for 48 hrs by SRB assay relative to control; summary of the method: as §1
CAKI-1 = experiment: Antiproliferative activity against human CAKI-1 cells assessed as cell growth inhibition at 10 uM incubated for 48 hrs by SRB assay relative to control
BT-549 = experiment: Antiproliferative activity against human BT-549 cells assessed as cell growth inhibition at 10 uM incubated for 48 hrs by SRB assay relative to control
MCF7 = experiment: Antiproliferative activity against human MCF7 cells assessed as cell growth inhibition at 10 uM incubated for 48 hrs by SRB assay relative to control
OVCAR-5 = experiment: Antiproliferative activity against human OVCAR-5 cells assessed as cell growth inhibition at 10 uM incubated for 48 hrs by SRB assay relative to control; summary of the method: as §1
HL-60(TB) = experiment: Antiproliferative activity against human HL-60(TB) cells assessed as cell growth inhibition at 10 uM incubated for 48 hrs by SRB assay relative to control
Summary of the method: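 Cells were plated at […] cells/well and preincubated 24 h at 37°C, 5% CO2, with time-zero plates TCA-fixed. Compound was diluted from DMSO stock in medium with 50 µg/mL gentamicin, then exposed for 48 h. Settled suspension cells were fixed with 80% TCA (final 16%), stained with 0.4% SRB and solubilized in 10 mM Trizma, A515. Growth was taken relative to Tz and control.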

OVCAR-3 = experiment: Antiproliferative activity against human OVCAR-3 cells assessed as cell growth inhibition at 10 uM incubated for 48 hrs by SRB assay relative to control; summary of the method: as §1
HCT-15 = experiment: Antiproliferative activity against human HCT-15 cells assessed as cell growth inhibition at 10 uM incubated for 48 hrs by SRB assay relative to control
KM12 = experiment: Antiproliferative activity against human KM12 cells assessed as cell growth inhibition at 10 uM incubated for 48 hrs by SRB assay relative to control; summary of the method: as §1
HCC 2998 = experiment: Antiproliferative activity against human HCC 2998 cells assessed as cell growth inhibition at 10 uM incubated for 48 hrs by SRB assay relative to control
TK-10 = experiment: Antiproliferative activity against human TK-10 cells assessed as cell growth inhibition at 10 uM incubated for 48 hrs by SRB assay relative to control
Summary of the method: (§2)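 Cells pre-incubated 24 h at 37°C, 5% CO2, then exposed to compound (DMSO stock diluted in medium with 50 µg/mL gentamicin) for 48 h. Adherent cells fixed with cold TCA (final 10%, 60 min, 4°C); suspension cells fixed with 16% TCA final. Stained with 0.4% SRB in 1% acetic acid for 10 min, dye solubilized in 10 mM Trizma base, absorbance read at 515 nm. Growth calculated against time-zero and untreated control plates.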

Malme-3M = experiment: Antiproliferative activity against human Malme-3M cells assessed as cell growth inhibition at 10 uM incubated for 48 hrs by SRB assay relative to control
Hs-578T = experiment: Antiproliferative activity against human Hs-578T cells assessed as cell growth inhibition at 10 uM incubated for 48 hrs by SRB assay relative to control; summary of the method: as §1
MOLT-4 = experiment: Antiproliferative activity against human MOLT-4 cells assessed as cell growth inhibition at 10 uM incubated for 48 hrs by SRB assay relative to control
U-251 = experiment: Antiproliferative activity against human U-251 cells assessed as cell growth inhibition at 10 uM incubated for 48 hrs by SRB assay relative to control; summary of the method: as §2

Which results are given for `Cc1nc2c(cnn2-c2ccccc2)c(=O)n1-c1ccc(/N=C2\C(=O)Nc3ccccc32)cc1`?
inhibition of growth at 10 µM (SK-MEL-28): < 15%; inhibition of growth at 10 µM (RPMI-8226): 36.5%; inhibition of growth at 10 µM (SN12C): 37.3%; inhibition of growth at 10 µM (SF-295): 24.7%; inhibition of growth at 10 µM (ACHN): 27.7%; inhibition of growth at 10 µM (DU-145): < 15%; inhibition of growth at 10 µM (MDA-MB-468): 51.4%; inhibition of growth at 10 µM (IGROV-1): 34.7%; inhibition of growth at 10 µM (SK-OV-3): 19.6%; inhibition of growth at 10 µM (RXF 393): 29%; inhibition of growth at 10 µM (M14): 18.8%; inhibition of growth at 10 µM (NCI-H522): 16.8%; inhibition of growth at 10 µM (OVCAR-8): 24.8%; inhibition of growth at 10 µM (PC-3): 24%; inhibition of growth at 10 µM (CCRF-CEM): 37.8%; inhibition of growth at 10 µM (SK-MEL-5): 42.9%; inhibition of growth at 10 µM (NCI-H322M): < 15%; inhibition of growth at 10 µM (SK-MEL-2): < 15%; inhibition of growth at 10 µM (CAKI-1): 31.7%; inhibition of growth at 10 µM (BT-549): 22.1%; inhibition of growth at 10 µM (MCF7): 33.7%; inhibition of growth at 10 µM (OVCAR-5): < 15%; inhibition of growth at 10 µM (HL-60(TB)): < 15%; inhibition of growth at 10 µM (OVCAR-3): 24.3%; inhibition of growth at 10 µM (HCT-15): 15.7%; inhibition of growth at 10 µM (KM12): < 15%; inhibition of growth at 10 µM (HCC 2998): < 15%; inhibition of growth at 10 µM (TK-10): < 15%; inhibition of growth at 10 µM (Malme-3M): 23.1%; inhibition of growth at 10 µM (Hs-578T): 17.6%; inhibition of growth at 10 µM (MOLT-4): 34.1%; inhibition of growth at 10 µM (U-251): 39.6%
